In ChEMBL document CHEMBL2380226, “Novel dual cyclooxygenase and lipoxygenase inhibitors targeting hyaluronan-CD44v6 pathway and inducing cytotoxicity in colon cancer cells” (Bioorg Med Chem, 2013):
The source made the active and inactive calls. The calls are words filed in the database; no cut-off is given here.

Key:
[1] = Inhibition of hyaluronan-induced CD44 antigen variant exon 6 activity in mouse APC10.1 cells expressing Has2 assessed as decrease in cell survival after 18 hrs by MTS assay; type: cell-based
Procedure, shortened: (§1)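 Cells were harvested, counted and seeded at 20 × 10^3 per well. After 18 h the medium was replaced with medium containing the agents. MTS/PMS reagent was freshly prepared at 2/0.92 mg/mL in DPBS and added in excess, then incubated at 5% CO2. Absorbance was read at 490 nm at 90 min, and cell-free blank absorbance was subtracted. IC50 is the concentration giving 50% inhibition of proliferation, reported as mean ± S.D. (three replicates of 4 independent analyses).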

HT-29 [2] = assay: Cytotoxicity against human HT-29 cells assessed as growth inhibition after 18 hrs by MTS assay; type: functional, cell-based; procedure, shortened: as §1
[3] = Cytotoxicity against human HCA-7 cells assessed as decrease in cell survival after 18 hrs by MTS assay; type: functional, cell-based; conditions: HCA-7, 18 h; procedure, shortened: as §1
Mus musculus [4] = species: Mus musculus; assay: Inhibition of hyaluronan-induced CD44 antigen variant exon 6 activity in mouse APC10.1 cells assessed as cell growth inhibition after 18 hrs by MTS assay; type: cell-based; procedure, shortened: as §1
HT-29 [5] = assay: Inhibition of hyaluronan-induced CD44 antigen variant exon 6 activity in human HT29 cells assessed as decrease in 5-LOX expression at 10 uM; type: cell-based
[6] = Inhibition of hyaluronan-induced CD44 antigen variant exon 6 activity in human HT-29 cells expressing Has2 assessed as decrease in cell survival after 18 hrs by MTS assay; type: cell-based; conditions: HT-29, 18 h; procedure, shortened: as §1
[7] = Inhibition of hyaluronan-induced CD44 antigen variant exon 6 activity in human HCA-7 cells expressing Has2 assessed as decrease in cell survival after 18 hrs by MTS assay; type: cell-based; conditions: HCA-7, 18 h; procedure, shortened: as §1
HT-29 [8] = assay: Inhibition of hyaluronan-induced CD44 antigen variant exon 6 activity in human HT29 cells assessed as decrease in COX-2 expression at 10 uM; type: cell-based
HCA-7 [9] = assay: Cytotoxicity against human HCA-7 cells assessed as growth inhibition after 18 hrs by MTS assay; type: functional, cell-based; procedure, shortened: as §1
HT-29 [10] = assay: Cytotoxicity against human HT-29 cells assessed as decrease in cell survival after 18 hrs by MTS assay; type: functional, cell-based; conditions: HT-29, 18 h; procedure, shortened: as §1
[11] = Cytotoxicity against mouse APC10.1 cells assessed as decrease in cell survival after 18 hrs by MTS assay; type: functional, cell-based; procedure, shortened: as §1
[12] = Inhibition of potato 5-LOX using arachidonic acid as substrate assessed as production of hydroperoxides after 5 mins […]; parameters: species or system Solanum tuberosum
Procedure, shortened: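 Potato 5-LOX was tested with a commercial lipoxygenase screening kit that measures hydroperoxides. Compounds were dissolved in minimal DMSO and diluted in the supplied buffer. The reaction was started with arachidonic acid and shaken for 5 min. Chromogen was added, shaken for 5 min, and absorbance read at 500 nm. Percent inhibition was taken against control, and IC50 was derived from the concentration-inhibition curve from duplicate determinations.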

Ovis aries = species: Ovis aries; assay: Selectivity ratio of IC50 for sheep placental COX-2 to IC50 for ram seminal vesicle COX-1; type: tissue-based
[13] = biological target: T1, Prostaglandin G/H synthase 2 (Ovis aries, UniProt P79208); assay: Inhibition of sheep placental COX-2 using arachidonic acid as substrate assessed as production of PGF2alpha by enzyme immunoassay in presence of stannous chloride
T1 sequence (P79208 whole entry): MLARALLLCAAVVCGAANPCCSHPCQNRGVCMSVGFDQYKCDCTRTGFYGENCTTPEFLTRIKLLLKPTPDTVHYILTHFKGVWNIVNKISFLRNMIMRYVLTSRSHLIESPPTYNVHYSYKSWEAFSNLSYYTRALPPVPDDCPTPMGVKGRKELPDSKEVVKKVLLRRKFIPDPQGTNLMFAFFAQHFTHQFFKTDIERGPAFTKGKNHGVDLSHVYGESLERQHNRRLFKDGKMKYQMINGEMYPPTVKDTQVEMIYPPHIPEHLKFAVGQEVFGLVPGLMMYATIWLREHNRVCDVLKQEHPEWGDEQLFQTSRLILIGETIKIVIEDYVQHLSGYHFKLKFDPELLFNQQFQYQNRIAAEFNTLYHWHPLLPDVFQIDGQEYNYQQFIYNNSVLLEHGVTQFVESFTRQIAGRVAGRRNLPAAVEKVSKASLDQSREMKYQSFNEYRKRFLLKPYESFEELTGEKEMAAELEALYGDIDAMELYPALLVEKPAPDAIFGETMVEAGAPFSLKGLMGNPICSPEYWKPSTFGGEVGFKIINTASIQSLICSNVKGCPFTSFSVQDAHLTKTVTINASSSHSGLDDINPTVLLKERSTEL
Procedure, shortened: (§2)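 PGH2 formed by the enzyme is reduced with stannous chloride to PGF, which is quantified by competitive EIA. PGs compete with a PG-acetylcholinesterase tracer for PG antiserum, and the complex is captured on an anti-rabbit antibody-coated well. Ellman's reagent is developed and absorbance is read at 405 nm. Percent inhibition is taken against control incubations, and IC50 comes from the concentration-inhibition curve.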

[14] = biological target: T2, Prostaglandin G/H synthase 1 (Ovis aries, UniProt P05979); assay: Inhibition of ram seminal vesicle COX-1 using arachidonic acid as substrate assessed as production of PGF2alpha by enzyme immunoassay in presence of stannous chloride; procedure, shortened: as §2
T2 sequence (P05979 whole entry): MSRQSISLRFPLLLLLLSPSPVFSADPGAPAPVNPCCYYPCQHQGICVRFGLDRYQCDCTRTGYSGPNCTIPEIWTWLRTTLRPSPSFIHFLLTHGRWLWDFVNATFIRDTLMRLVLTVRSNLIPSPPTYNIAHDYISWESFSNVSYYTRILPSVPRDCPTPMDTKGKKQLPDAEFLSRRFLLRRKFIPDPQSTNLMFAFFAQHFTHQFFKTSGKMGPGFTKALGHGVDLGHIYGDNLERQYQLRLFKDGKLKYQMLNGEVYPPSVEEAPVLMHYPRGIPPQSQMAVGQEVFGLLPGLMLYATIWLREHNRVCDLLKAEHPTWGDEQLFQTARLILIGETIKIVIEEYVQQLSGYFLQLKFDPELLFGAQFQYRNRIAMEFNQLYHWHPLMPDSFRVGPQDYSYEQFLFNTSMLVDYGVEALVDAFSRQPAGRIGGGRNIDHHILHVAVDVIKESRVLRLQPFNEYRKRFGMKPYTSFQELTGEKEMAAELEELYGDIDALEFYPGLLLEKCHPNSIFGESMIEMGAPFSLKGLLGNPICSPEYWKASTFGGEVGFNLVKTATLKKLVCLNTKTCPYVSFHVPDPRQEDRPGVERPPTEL

HCA-7 [15] = assay: Cytotoxicity against human HCA-7 cells assessed as growth inhibition at 2 to 50 uM after 24 hrs by MTT assay; type: functional, cell-based
Procedure, shortened: (§3)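 Cells were treated for 24 h at four concentrations in triplicate. MTT (stock 5 mg/ml in PBS, pH 7.2, filtered) was then added and incubated for 4 h at 37°C. Formazan was solubilized with 10% SDS in 0.01 N HCl, and absorbance was read at 570 nm to give viability.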

[16] = Cytotoxicity against rat IEC-6 cells assessed as growth inhibition at 2 to 50 uM after 24 hrs by MTT assay; type: cell-based; conditions: iec-6, 24 h; procedure, shortened: as §3
Mus musculus [17] = species: Mus musculus; assay: Inhibition of hyaluronan-induced CD44 antigen variant exon 6 activity in mouse APC10.1 cells assessed as cell growth inhibition at 2 to 50 uM after 24 hrs by MTT assay; type: cell-based; procedure, shortened: as §3
HT-29 [18] = assay: Cytotoxicity against human HT-29 cells assessed as growth inhibition at 2 to 50 uM after 24 hrs by MTT assay; type: functional, cell-based; procedure, shortened: as §3
Mus musculus [19] = species: Mus musculus; assay: Cytotoxicity against mouse APC10.1 cells expressing COX and LOX assessed as growth inhibition at 2 to 50 uM after 24 hrs by MTT assay; type: functional, cell-based; procedure, shortened: as §3

SMILES | IC50 [1] [µM] | growth inhibition (GI) (HT-29 [2]) | IC50 [3] [µM] | growth inhibition (GI) (Mus musculus [4]) | inhibition (HT-29 [5]) | IC50 [6] [µM] | IC50 [7] [µM] | inhibition (HT-29 [8]) | growth inhibition (GI) (HCA-7 [9]) | IC50 (HT-29 [10]) [µM] | IC50 [11] [µM] | IC50 [12] [µM] | Ratio IC50 (Ovis aries) | IC50 [13] [µM] | IC50 [14] [µM] | growth inhibition (GI) (HCA-7 [15]) | Activity [16] | growth inhibition (GI) (Mus musculus [17]) | growth inhibition (GI) (HT-29 [18]) | growth inhibition (GI) (Mus musculus [19])
Cc1ccc(-c2cc(C(F)(F)F)nn2-c2ccc(S(N)(=O)=O)cc2)cc1 [CELECOXIB] | 6 | Dose-dependent effect | 2 | Dose-dependent effect | Active | 18.3 | 17.5 | Active | Dose-dependent effect | 3 | 4.2 | – | – | – | – | – | – | – | – | –
CC(C)(C)c1cc(/C=C2\SC(=N)NC2=O)cc(C(C)(C)C)c1O [DARBUFELONE] | – | – | – | – | – | – | – | – | – | – | – | 0.77 | 0.014 | – | – | – | – | – | – | –
CC(C)(C)C1=CC(=NNC(=O)c2ccncc2)C=C(C(C)(C)C)C1=O | 18.3 | Dose-dependent effect | 12 | Dose-dependent effect | Active | 5.4 | 38.6 | Active | Dose-dependent effect | 15.2 | 8.9 | 20 | 0.14 | 7.6 | 55.7 | – | – | – | – | –
CC(C)(C)C1=CC(=NNC(=O)c2ccccc2)C=C(C(C)(C)C)C1=O | 31 | Dose-dependent effect | 12.5 | Dose-dependent effect | Active | 38.5 | 26.4 | Active | Dose-dependent effect | 15 | 20 | 5.1 | 0.68 | 9.5 | 14 | – | – | – | – | –
CC(C)(C)C1=CC(=NNC(=O)c2cccnc2)C=C(C(C)(C)C)C1=O | 12.2 | Dose-dependent effect | 6.5 | Dose-dependent effect | Active | 28.6 | 34.5 | Active | Dose-dependent effect | 11 | 7.5 | – | 0.19 | 9.3 | 48.6 | Active | Non-toxic | Active | Active | Active
CC(C)(C)c1cc(/C=C2\SC(N)=NC2=O)cc(C(C)(C)C)c1O [DARBUFELONE] | – | – | – | – | – | – | – | – | – | – | – | – | – | 0.48 | 35 | – | – | – | – | –
